# In PubChem BioAssay AID688 (PCMD, 2007):
# The campaign covered roughly 27,000 compounds. About 250 (0.93%) were called active.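 How the source made its calls: active means mutant luminescence inhibited past about 50% while wild type luminescence and mutant growth stay under set limits (limit read from the data); inconclusive means mutant versus wild type luminescence inhibition gap past a set limit; inactive means the rest.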 The full list was thinned out, with actives kept by preference.
# Assay: GCN4-lacZ reporter reduction in eIF2B-epsilon mutant yeast, primary screen, S. cerevisiae, eIF2B-epsilon R284H, Beta-Glo luminescence (AID 688)
# Conditions: growth inhibition: measured here: mutant yeast growth, toxicity, concentration not given here; inhibition: stronger effect = higher value, screened at 25 µM (by protocol)
# In short: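 Material: yeast eIF2B-epsilon R284H mutant carrying GCN4–beta-galactosidase fusion. Medium: YPD yeast growth medium. Incubation: 16 h growth with compound at 30 °C, 90 min Beta-Glo step. Signal: Beta-Glo luminescence plus absorbance at 595 nm. Evaluation: % inhibition of reporter signal and growth versus controls. Doses: 25 µM single dose.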
Structure (SMILES),growth inhibition [%],inhibition
O=C(Nc1cccnc1)c1noc2c1CCCCC2,3.45,69% (active)
CCOC(=O)c1cnc(SC)nc1Sc1ccc(Cl)cc1Cl,5,22.2% (inactive)
O=C(Nc1nc2ccc(S(=O)(=O)N3CCCC3)cc2s1)C1CCCO1 (configuration not stated),-18.2,18.6% (inactive)
CCCCCCc1cc2cc(-c3nnc(-c4cccc(OC)c4)o3)c(=O)oc2cc1O,,-37.6% (inactive)
O=C(NC(C(=O)NCCN1CCOCC1)C12CC3CC(CC(C3)C1)C2)C1CCCCC1 (configuration not stated),28.1,15.3% (inactive)
CCCOc1cc(C)c(S(=O)(=O)n2nnc3ccccc32)cc1C,12.9,11.9% (inactive)
C=CCn1c(SCCOc2ccc(OC)cc2)nnc1C(NC(=O)c1ccc(OC)cc1)C(C)C (configuration not stated),-10,21.4% (inactive)
Cc1ccc(NC(=O)N2CCC(c3nc4c(nnn4Cc4c(F)cccc4Cl)c(=O)[nH]3)CC2)cc1,6.06,14.6% (inactive)
COc1ccc(C2C(C(C)=O)=C(O)C(=O)N2Cc2cccnc2)cc1 (configuration not stated),,-0.66% (inactive)
Cc1cc(C)n(-c2c(F)c(F)c(COC(=O)c3ccccc3)c(F)c2F)n1,23,20.8% (inactive)
COC(=O)C1=C(C)Nc2ncnn2C1c1cccnc1 (configuration not stated),10,1.7% (inactive)
CC(C)C(=O)Nc1nnc(Sc2ccc(N(C)C)cc2)s1,-33.3,-11.6% (inactive)
CCOc1ccccc1N=C1NC(=O)CS1,,-14.3% (inactive)
COc1ccc(S(=O)(=O)N2CCCC(C(=O)N3CCN(C)CC3)C2)cc1C (configuration not stated),6.9,-4.21% (inactive)
CCC(=O)c1ccc(OCC(O)CN2CC(C)OC(C)C2)cc1 (configuration not stated),4.55,-8.08% (inactive)
CCCc1nc(-c2ccccc2O)n(-c2ccccc2)n1,25.8,52.9% (active)
C/C=C/C(=O)OCC(=O)Nc1ccc(F)cc1Cl,-4.76,19.8% (inactive)
COCCNS(=O)(=O)c1cc(Br)ccc1OC,9.09,18.4% (inactive)
CCOc1ccc(S(=O)(=O)NCC2CCCO2)cc1 (configuration not stated),5.88,10.3% (inactive)
Cc1ccc(C(=O)Nc2ccccc2C(=O)NC2CCCCC2)cc1S(=O)(=O)N1CCOCC1,-23.3,29% (inactive)
CCCNC(=O)NCc1ccc(N2CCCC2=O)cc1,12.5,10.8% (inactive)
CCn1nccc1C(=O)Nc1ccc(Cl)c(Cl)c1,-8.33,37.2% (inactive)
CCCCNS(=O)(=O)c1ccc(S(=O)(=O)n2cnc3ccccc32)cc1,-31.6,-22.7% (inactive)

Structure (SMILES),growth inhibition [%],inhibition
Cc1cccc2c(=O)n3c(nc12)CCCCC3,25.8,13.2% (inactive)
Cc1cc(=O)oc(C)c1C(=O)Nc1cnc2ccccc2c1,-3.7,17.1% (inactive)
CCOC(=O)NC(C(F)(F)F)(C(F)(F)F)P(=O)(c1ccccc1)c1ccccc1,-5.56,-15.8% (inactive)
COc1ccc(Nc2nc(=O)[nH]nc2C)cc1,20.6,25.8% (inactive)
O=C(COc1ccccc1Cl)Nn1cnnc1,-7.89,14.3% (inactive)
CC1(C)CC(=O)C=C(N2CCCC2)C1,,30.3% (inactive)
Cc1cc(NC(=O)CCC2COc3ccccc3O2)no1 (configuration not stated),,-23.3% (inactive)
COc1ccc(Cl)cc1C(=O)Nc1ccc(N(C)C(C)=O)cc1,27.8,21.8% (inactive)
CCN(CC)CCNC(=O)CCCCCn1c(=O)[nH]c2cc(C(=O)OC)ccc2c1=O,3.33,12.9% (inactive)
CC(C)(C)c1ccc(C(=O)NCC(=O)OCN2C(=O)c3ccccc3C2=O)cc1,-3.45,13.3% (inactive)
CC(C)CC(N=C1NC(C)(C)Cc2ccccc21)C(=O)O (configuration not stated),21.1,6.22% (inactive)
CCOC(=O)CSc1nnc(CNc2ccc(F)cc2)o1,3.45,19.4% (inactive)
CCc1c(-c2ccccc2)nc(N)c(C#N)c1-c1cccs1,-19.1,15.9% (inactive)
Cc1ccc(N2C(=O)CC(Sc3ncn[nH]3)C2=O)cc1 (configuration not stated),23.8,-7.91% (inactive)
COc1cc(OC)nc(NC(=O)CCl)n1,-16.7,3.82% (inactive)
N#CCSc1nc2c(c(=O)n1Cc1ccccc1)C1(CCCC1)Cc1ccccc1-2,,9.23% (inactive)
O=C(c1cccc2ccccc12)N1CCN(c2ccccc2F)CC1,10.7,8.17% (inactive)
CCCCOc1ccc(NC(=O)CSCC(=O)OCC)cc1,,25% (inactive)
COc1ccc(-c2cc(C(=O)NCc3ccco3)no2)cc1OC,2.7,19.9% (inactive)
O=P(O)(CP(=O)(c1ccccc1)c1ccccc1)c1ccccc1,3.57,-14.4% (inactive)
CCCCNC(=O)CCNC(=O)c1ccc(C(C)(C)C)cc1,22.6,20.7% (inactive)
O=C(CS(=O)(=O)Cc1ccccc1)Nc1cccnc1,,11.1% (inactive)
